According to ChEMBL document CHEMBL3611989, “Discovery and characterization of aryl isonitriles as a new class of compounds versus methicillin- and vancomycin-resistant Staphylococcus aureus” (Eur J Med Chem, 2015):
In brackets after ≈: the same amount, converted by molar mass.

Key:
Staphylococcus aureus [1] = test: Antimicrobial activity against methicillin-resistant Staphylococcus aureus USA200 assessed as reduction in bacterial growth incubated for 18 to 20 hrs at 37 degC by broth microdilution method; format: functional
Method in brief: (§1)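 Modified CLSI broth microdilution. Bacterial suspension of about 1 × 10^5 CFU/mL in tryptic soy broth. Each agent was added in triplicate to the first row and serially diluted down the plate. Plates were incubated at 37 °C for 18-20 h. MIC was read as the lowest concentration with no visible growth.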

Staphylococcus aureus [2] = test: Antimicrobial activity against methicillin-resistant Staphylococcus aureus NRS119 assessed as reduction in bacterial growth incubated for 18 to 20 hrs at 37 degC by broth microdilution method; format: functional; method in brief: as §1
Staphylococcus aureus [3] = test: Antimicrobial activity against vancomycin-intermediate-resistant Staphylococcus aureus NRS1 assessed as reduction in bacterial growth incubated for 18 to 20 hrs at 37 degC by broth microdilution method; format: functional; method in brief: as §1
Staphylococcus aureus [4] = test: Antimicrobial activity against vancomycin-resistant Staphylococcus aureus VRS2 assessed as reduction in bacterial growth incubated for 18 to 20 hrs at 37 degC by broth microdilution method; format: functional; method in brief: as §1
Staphylococcus aureus [5] = test: Antimicrobial activity against methicillin-resistant Staphylococcus aureus USA700 assessed as reduction in bacterial growth incubated for 18 to 20 hrs at 37 degC by broth microdilution method; format: functional; method in brief: as §1
Staphylococcus aureus [6] = test: Antimicrobial activity against methicillin-sensitive Staphylococcus aureus NRS72 assessed as reduction in bacterial growth incubated for 18 to 20 hrs at 37 degC by broth microdilution method; format: functional; method in brief: as §1
Staphylococcus aureus [7] = test: Antimicrobial activity against methicillin-resistant Staphylococcus aureus USA500 assessed as reduction in bacterial growth incubated for 18 to 20 hrs at 37 degC by broth microdilution method; format: functional; method in brief: as §1
Staphylococcus aureus [8] = test: Antimicrobial activity against methicillin-resistant Staphylococcus aureus USA100 assessed as reduction in bacterial growth incubated for 18 to 20 hrs at 37 degC by broth microdilution method; format: functional; method in brief: as §1
Staphylococcus aureus [9] = test: Antimicrobial activity against methicillin-resistant Staphylococcus aureus USA300 assessed as reduction in bacterial growth incubated for 18 to 20 hrs at 37 degC by broth microdilution method; format: functional; method in brief: as §1
J774 [10] = format: cell-based; settings: mouse, j774, 2 h, 128 µM
J774 [11] = test: Cytotoxicity against mouse J774 cells assessed as reduction in cell viability at 64 uM incubated for 2 hrs by MTS assay; format: cell-based; settings: j774, 2 h
Method in brief: (§2)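 Murine J774 macrophages grown in DMEM with 10% FBS at 37 °C, 5% CO2. Compounds were tested in triplicate at 16, 32, 64 and 128 μM for 2 h, with DMSO-matched vehicle controls. MTS reagent was then added and absorbance read at OD490. Viability is given as percent of DMSO-treated cells (mean of triplicate ± standard deviation), compared by paired t-test (P < 0.05).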

J774 [12] = test: Cytotoxicity against mouse J774 cells assessed as reduction in cell viability at 32 uM incubated for 2 hrs by MTS assay; format: cell-based; settings: j774, 2 h; method in brief: as §2

| SMILES | MIC (Staphylococcus aureus [1]) | MIC (Staphylococcus aureus [2]) | MIC (Staphylococcus aureus [3]) | MIC (Staphylococcus aureus [4]) | MIC (Staphylococcus aureus [5]) | MIC (Staphylococcus aureus [6]) | MIC (Staphylococcus aureus [7]) | MIC (Staphylococcus aureus [8]) | MIC (Staphylococcus aureus [9]) | Activity (J774 [10]) | Activity (J774 [11]) | Activity (J774 [12]) |
| --- | --- | --- | --- | --- | --- | --- | --- | --- | --- | --- | --- | --- |
| [C-]#[N+]c1ccc(/C=C/c2ccccn2)cc1 | 128 µM (≈ 26.4 µg/mL) | 128 µM (≈ 26.4 µg/mL) | 64 µM (≈ 13.2 µg/mL) | 64 µM (≈ 13.2 µg/mL) | 128 µM (≈ 26.4 µg/mL) | 64 µM (≈ 13.2 µg/mL) | 64 µM (≈ 13.2 µg/mL) | 128 µM (≈ 26.4 µg/mL) | 32 µM (≈ 6.6 µg/mL) |  |  |  |
| [C-]#[N+]c1cccc(/C=C/c2cccnc2)c1 | 64 µM (≈ 13.2 µg/mL) | 64 µM (≈ 13.2 µg/mL) | 64 µM (≈ 13.2 µg/mL) | 64 µM (≈ 13.2 µg/mL) | 64 µM (≈ 13.2 µg/mL) | 64 µM (≈ 13.2 µg/mL) | 64 µM (≈ 13.2 µg/mL) | 32 µM (≈ 6.6 µg/mL) | 32 µM (≈ 6.6 µg/mL) |  |  |  |
| [C-]#[N+]c1ccc(/C=C/c2cccnc2)cc1 | 32 µM (≈ 6.6 µg/mL) | 64 µM (≈ 13.2 µg/mL) | 32 µM (≈ 6.6 µg/mL) | 8 µM (≈ 1.65 µg/mL) | 16 µM (≈ 3.3 µg/mL) | 16 µM (≈ 3.3 µg/mL) | 32 µM (≈ 6.6 µg/mL) | 16 µM (≈ 3.3 µg/mL) |  | Toxic | Non-toxic | Non-toxic |
| [C-]#[N+]c1ccccc1/C=C/c1ccncc1 | 32 µM (≈ 6.6 µg/mL) | 64 µM (≈ 13.2 µg/mL) | 64 µM (≈ 13.2 µg/mL) | 64 µM (≈ 13.2 µg/mL) | 32 µM (≈ 6.6 µg/mL) | 64 µM (≈ 13.2 µg/mL) | 32 µM (≈ 6.6 µg/mL) | 32 µM (≈ 6.6 µg/mL) | 32 µM (≈ 6.6 µg/mL) |  |  |  |
| [C-]#[N+]c1cccc(/C=C/c2ccncc2)c1 | 64 µM (≈ 13.2 µg/mL) | 32 µM (≈ 6.6 µg/mL) | 32 µM (≈ 6.6 µg/mL) | 64 µM (≈ 13.2 µg/mL) | 64 µM (≈ 13.2 µg/mL) | 64 µM (≈ 13.2 µg/mL) | 64 µM (≈ 13.2 µg/mL) | 32 µM (≈ 6.6 µg/mL) | 32 µM (≈ 6.6 µg/mL) |  |  |  |
| [C-]#[N+]c1ccc(/C=C/c2ccncc2)cc1 | 8 µM (≈ 1.65 µg/mL) |  | 8 µM (≈ 1.65 µg/mL) | 4 µM (≈ 0.825 µg/mL) | 8 µM (≈ 1.65 µg/mL) | 2 µM (≈ 0.412 µg/mL) |  | 8 µM (≈ 1.65 µg/mL) |  | Toxic | Non-toxic | Non-toxic |
| [C-]#[N+]c1ccc(/C=C/c2ccccc2)cc1 | 32 µM (≈ 6.57 µg/mL) | > 128 µM | > 128 µM | > 128 µM | 64 µM (≈ 13.1 µg/mL) | 4 µM (≈ 0.821 µg/mL) | 16 µM (≈ 3.28 µg/mL) | 4 µM (≈ 0.821 µg/mL) | 4 µM (≈ 0.821 µg/mL) | Non-toxic | Non-toxic | Non-toxic |
| N#Cc1ccccc1/C=C/c1ccccc1 | > 128 µM | > 128 µM | > 128 µM | > 128 µM | > 128 µM | > 128 µM | > 128 µM | > 128 µM | > 128 µM |  |  |  |
| [C-]#[N+]c1ccc(C)cc1-c1ccc(C(C)(C)C)cc1 | 16 µM (≈ 3.99 µg/mL) | 64 µM (≈ 16 µg/mL) | 4 µM (≈ 0.997 µg/mL) | > 128 µM | 16 µM (≈ 3.99 µg/mL) | > 128 µM | > 128 µM | 16 µM (≈ 3.99 µg/mL) | > 128 µM |  |  |  |
| [C-]#[N+]c1ccc(C)cc1-c1ccc(C(F)(F)F)cc1 | > 128 µM | > 128 µM | > 128 µM | > 128 µM | > 128 µM | > 128 µM | > 128 µM | > 128 µM | > 128 µM |  |  |  |
| [C-]#[N+]c1ccccc1-c1ccc2ccccc2c1 | 64 µM (≈ 14.7 µg/mL) | 32 µM (≈ 7.34 µg/mL) | 4 µM (≈ 0.917 µg/mL) | 64 µM (≈ 14.7 µg/mL) | 16 µM (≈ 3.67 µg/mL) | 16 µM (≈ 3.67 µg/mL) | 32 µM (≈ 7.34 µg/mL) | 16 µM (≈ 3.67 µg/mL) | 64 µM (≈ 14.7 µg/mL) | Toxic | Non-toxic | Non-toxic |
| Nc1ccccc1CCc1ccccc1 | 32 µM (≈ 6.31 µg/mL) | > 128 µM | 8 µM (≈ 1.58 µg/mL) | > 64 µM | > 64 µM | > 128 µM | > 64 µM | > 128 µM | > 128 µM |  |  |  |
| [C-]#[N+]c1ccccc1CCc1ccccc1 | 16 µM (≈ 3.32 µg/mL) | 2 µM (≈ 0.415 µg/mL) | 2 µM (≈ 0.415 µg/mL) | 64 µM (≈ 13.3 µg/mL) | 32 µM (≈ 6.63 µg/mL) | 64 µM (≈ 13.3 µg/mL) | 128 µM (≈ 26.5 µg/mL) | 4 µM (≈ 0.829 µg/mL) | 4 µM (≈ 0.829 µg/mL) |  |  |  |
| CC(=O)NC[C@H]1CN(c2ccc(N3CCOCC3)c(F)c2)C(=O)O1 [LINEZOLID] | 2 µM (≈ 0.675 µg/mL) | 64 µM (≈ 21.6 µg/mL) | < 1 µM | < 1 µM | 2 µM (≈ 0.675 µg/mL) | 2 µM (≈ 0.675 µg/mL) | < 1 µM | < 1 µM | 2 µM (≈ 0.675 µg/mL) |  |  |  |
| CN[C@H](CC(C)C)C(=O)N[C@H]1C(=O)N[C@@H](CC(N)=O)C(=O)N[C@H]2C(=O)N[C@H]3C(=O)N[C@H](C(=O)N[C@H](C(=O)O)c4cc(O)cc(O)c4-c4cc3ccc4O)[C@H](O)c3ccc(c(Cl)c3)Oc3cc2cc(c3O[C@@H]2O[C@H](CO)[C@@H](O)[C@H](O)[C@H]2O[C@H]2C[C@](C)(N)[C@H](O)[C@H](C)O2)Oc2ccc(cc2Cl)[C@H]1O [VANCOMYCIN] |  |  | 8 µM (≈ 11.6 µg/mL) | 128 µM (≈ 186 µg/mL) |  | < 1 µM | 4 µM (≈ 5.8 µg/mL) | 2 µM (≈ 2.9 µg/mL) |  |  |  |  |
